# Experimental data published in ChEMBL document CHEMBL1629492 (Eur J Med Chem, 2010).
# Experiments:
# [1] = molecular target: T1, Alpha-1B adrenergic receptor (Rattus norvegicus, UniProt P15823); experiment: Antagonist activity at Alpha-1B adrenoceptor in Wistar rat spleen assessed as phenylephrine induced contractions after 30 mins; type: functional, tissue-based; details: read-out: pA2 (converted)
# T1 sequence (P15823 whole entry): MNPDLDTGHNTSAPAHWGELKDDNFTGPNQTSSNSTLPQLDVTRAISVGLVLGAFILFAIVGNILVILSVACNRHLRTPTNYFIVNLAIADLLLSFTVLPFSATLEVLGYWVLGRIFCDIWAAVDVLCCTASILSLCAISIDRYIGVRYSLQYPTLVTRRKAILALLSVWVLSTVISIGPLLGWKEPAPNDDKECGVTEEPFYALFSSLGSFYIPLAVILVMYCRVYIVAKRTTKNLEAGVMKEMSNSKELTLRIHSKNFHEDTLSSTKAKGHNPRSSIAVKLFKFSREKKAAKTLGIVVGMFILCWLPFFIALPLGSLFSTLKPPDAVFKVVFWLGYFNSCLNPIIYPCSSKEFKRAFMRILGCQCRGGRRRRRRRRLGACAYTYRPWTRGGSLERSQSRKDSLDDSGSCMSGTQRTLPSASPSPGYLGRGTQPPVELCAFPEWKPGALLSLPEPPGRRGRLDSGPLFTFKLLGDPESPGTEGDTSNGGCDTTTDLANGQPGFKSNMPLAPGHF
# Method in brief: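 Spleen strips from male Wistar rats (275–300 g) were set up in a 20 mL bath of physiological salt solution (pH 7.4, 37 °C, 95% O2/5% CO2) under 1 g tension and equilibrated 2 h. Two cumulative phenylephrine curves were run, each followed by 30 min washing, then 30 min incubation with vehicle or antagonist before a third curve. Values are Schild pA2, or pKB where slopes were nonparallel; 4–6 experiments.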
# [2] = molecular target: T2, Alpha-1A adrenergic receptor (Rattus norvegicus) (UniProt P43140); experiment: Antagonist activity at alpha1A adrenoceptor in Wistar rat vas deferens assessed as noradrenaline induced contractions after 30 mins; type: functional, tissue-based
# T2 sequence (whole entry): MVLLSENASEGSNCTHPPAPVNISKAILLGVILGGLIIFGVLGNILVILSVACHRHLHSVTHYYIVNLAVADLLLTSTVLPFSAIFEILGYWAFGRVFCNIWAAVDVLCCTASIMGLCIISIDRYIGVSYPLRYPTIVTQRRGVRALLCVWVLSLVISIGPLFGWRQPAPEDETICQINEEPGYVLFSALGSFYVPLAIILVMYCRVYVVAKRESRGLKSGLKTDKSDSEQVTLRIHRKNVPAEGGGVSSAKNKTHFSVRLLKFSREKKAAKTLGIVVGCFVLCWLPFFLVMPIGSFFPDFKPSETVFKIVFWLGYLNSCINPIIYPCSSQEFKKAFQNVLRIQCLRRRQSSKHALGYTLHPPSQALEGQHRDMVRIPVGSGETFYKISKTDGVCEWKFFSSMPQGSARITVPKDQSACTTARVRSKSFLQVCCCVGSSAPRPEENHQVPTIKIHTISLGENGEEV
# Method in brief: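 Prostatic portions (2 cm) of vas deferens from male Wistar rats (275–300 g) were held under 0.35 g tension in Tyrode solution at 37 °C with cocaine present. Tissues were equilibrated 45 min, primed twice with noradrenaline, then given a cumulative isotonic noradrenaline curve.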
# [3] = molecular target: T3, Alpha-1D adrenergic receptor (Rattus norvegicus) (UniProt P23944); details: Wistar, Thoracic aorta
# T3 sequence (whole entry): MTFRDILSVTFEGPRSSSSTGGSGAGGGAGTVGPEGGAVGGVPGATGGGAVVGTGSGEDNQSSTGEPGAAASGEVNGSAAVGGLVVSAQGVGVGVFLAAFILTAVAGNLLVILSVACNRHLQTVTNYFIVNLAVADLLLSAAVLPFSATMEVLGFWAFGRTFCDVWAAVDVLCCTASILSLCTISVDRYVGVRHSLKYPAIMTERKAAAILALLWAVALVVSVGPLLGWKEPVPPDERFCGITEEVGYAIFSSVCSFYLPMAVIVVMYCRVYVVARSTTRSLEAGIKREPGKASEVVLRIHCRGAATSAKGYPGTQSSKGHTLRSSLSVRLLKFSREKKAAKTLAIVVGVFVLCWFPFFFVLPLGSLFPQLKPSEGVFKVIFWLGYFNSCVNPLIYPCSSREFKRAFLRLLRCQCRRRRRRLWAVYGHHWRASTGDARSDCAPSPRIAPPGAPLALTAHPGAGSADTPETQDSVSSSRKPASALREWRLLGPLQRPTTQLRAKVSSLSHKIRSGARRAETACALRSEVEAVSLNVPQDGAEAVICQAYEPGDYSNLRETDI
smiles,measurement,setting,value
COc1ccc(C[C@@H](C)NCCOc2ccccc2OCC(F)(F)F)cc1S(N)(=O)=O,Kb,[1],1.1 nM
COc1ccc(C[C@@H](C)NCCOc2ccccc2OC(C)C)cc1S(N)(=O)=O,pKb,[2],9.66
COc1ccc(C[C@@H](C)NCCOc2ccccc2OCc2ccccc2)cc1S(N)(=O)=O,pKb,[3],9.2
same,pKb,[2],9.66
COc1ccc(C[C@@H](C)NC[C@H]2Oc3ccccc3O[C@H]2C)cc1S(N)(=O)=O,Kb,[1],30.9 nM
